From ChEMBL document CHEMBL5500386, “Design, synthesis and bioactivity evaluation of 4-hydroxycoumarin derivatives as potential anti-inflammatory agents against acute lung injury and colitis” (Eur J Med Chem, 2024)
Calls of active or inactive are those of the source. The rule behind the calls is not given here.

Assays:
THP-1 = experiment: Antiinflammatory activity in LPS-induced human THP-1 cells assessed as inhibition of IL-6 production pretreated for 30 mins followed by LPS stimulation and measured after 24 hrs by ELISA; assay type: functional, cell-based
Summary of the method: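 Cells pretreated 30 min with a gradient of concentrations (2.5–10 μM range) or DMSO, then given LPS 0.5 μg/mL for 24 h. IL-6 in medium measured by ELISA and normalised to living cell number by MTT. Expressed as % of the LPS group, mean ± SEM of triplicates. IC50 taken from the concentration-response.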

J774.A1 = experiment: Antiinflammatory activity in LPS-induced mouse J774.A1 cells assessed as reduction in IL-6 mRNA transcription pretreated for 2 hrs followed by LPS stimulation and measured after 6 hrs by RT-qPCR analysis; assay type: functional, cell-based; details: dose 2.5-10 µM
Summary of the method: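 J774A.1 or THP-1 cells pretreated with compound for 2 h, then LPS 0.5 μg/mL for 6 h, in triplicate. Total RNA extracted and reverse-transcribed. IL-6 quantified by RT-qPCR over 40 cycles and normalised to β-actin.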

[1] = target: Mitogen-activated protein kinase 9 (Homo sapiens) (UniProt P45984); experiment: Inhibition of JNK2 (unknown origin) at 10 uM relative to control
Mus musculus [2] = experiment: Protection against LPS-induced C57BL/6 mouse model of acute lung injury assessed as reduction in protein level in BALF at 20 mg/kg, po administered 3 times for every 12 hrs followed by LPS stimulation at 5 mg/kg and measured after 6 hrs; assay type: functional, organism-based; details: time 30.0 hrs
Summary of the method: (§1)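 C57BL/6 mice, 6 per group. Gavaged at 20 mg/kg three times at 12 h intervals; controls received saline, and dexamethasone 20 mg/kg served as reference. After the last dose, LPS 5 mg/kg given intratracheally. At 6 h, blood collected for serum IL-6 by ELISA. Left lung lavaged with 3 × 200 μL saline, and BALF assayed for IL-6, total protein and neutrophil count. Mean ± SEM, n = 6.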

Mus musculus [3] = experiment: Protection against LPS-induced C57BL/6 mouse model of acute lung injury assessed as reduction in IL-6 level in serum at 20 mg/kg, po administered 3 times for every 12 hrs followed by LPS stimulation at 5 mg/kg and measured after 6 hrs by ELISA; assay type: functional, organism-based; details: time 30.0 hrs; summary of the method: as §1
Mus musculus [4] = experiment: (§2) Protection against LPS-induced C57BL/6 mouse model of acute lung injury assessed as reduction in interstitial edema in lungs at 20 mg/kg, po administered 3 times for every 12 hrs followed by LPS stimulation at 5 mg/kg and measured after 6 hrs by H and E staining based analysis; assay type: functional, organism-based; details: time 30.0 hrs
Summary of the method: (§3)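 LPS-induced ALI in C57BL/6 mice: 20 mg/kg orally three times at 12 h intervals, then intratracheal LPS 5 mg/kg, killed at 6 h. Lungs paraffin-embedded, cut into 5 μm sections and H&E stained. Viewed at ×20.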

Mus musculus [5] = experiment: Protection against LPS-induced C57BL/6 mouse model of acute lung injury assessed as reduction in immune markers in lungs at 20 mg/kg, po administered 3 times for every 12 hrs followed by LPS stimulation at 5 mg/kg and measured after 6 hrs by H and E staining based analysis; assay type: functional, organism-based; details: time 30.0 hrs; summary of the method: as §3
Mus musculus [6] = experiment: as §2, with “destruction of the alveolar cell structure” for “interstitial edema in lungs”, “immunohistochemical” for “H and E”; assay type: functional, organism-based; details: time 30.0 hrs
Summary of the method: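 LPS-induced ALI in C57BL/6 mice: 20 mg/kg orally three times at 12 h intervals, then intratracheal LPS 5 mg/kg, lungs taken at 6 h. F4/80 IHC: xylene deparaffinisation, citrate pH 6 retrieval for 25 min, primary antibody at 4 °C for 12 h, secondary 1:2000, DAB and hematoxylin. Viewed at ×20.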

Mus musculus [7] = experiment: Antiinflammatory activity in DSS-induced male C57BL/6 mouse model of inflammatory bowel disease assessed as increase in colon length at 20 mg/kg, IG administered with compound and DSS for 7 days followed by DSS replacement with distilled water for 3 days; assay type: functional, organism-based; details: time 10.0 day
Mus musculus [8] = experiment: Antiinflammatory activity in DSS-induced male C57BL/6 mouse model of inflammatory bowel disease assessed as inhibition of IL-6 release in plasma at 20 mg/kg, IG administered with compound and DSS for 7 days followed by DSS replacement with distilled water for 3 days; assay type: functional, organism-based; details: time 10.0 day
Mus musculus [9] = experiment: (§4) Antiinflammatory activity in DSS-induced male C57BL/6 mouse model of inflammatory bowel disease assessed as normal appearance of crypt cells at 20 mg/kg, IG administered with compound and DSS for 7 days followed by DSS replacement with distilled water for 3 days by H and E staining based analysis; assay type: functional, organism-based; details: time 10.0 day
Mus musculus [10] = experiment: Antiinflammatory activity in DSS-induced male C57BL/6 mouse model of inflammatory bowel disease assessed as normal appearance of goblet cells at 20 mg/kg, IG administered with compound and DSS for 7 days followed by DSS replacement with distilled water for 3 days by H and E staining based analysis; assay type: functional, organism-based; details: time 10.0 day
Mus musculus [11] = experiment: as §4, with “reduction in F4/80 positive cell population in intestine” for “normal appearance of crypt cells”, “immunohistochemistry” for “H and E”; assay type: functional, organism-based; details: time 10.0 day
Summary of the method: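 DSS colitis in C57BL/6 mice (2.5 % DSS for 7 days, then water for 3 days), 20 mg/kg po daily in DMSO/CMC-Na, n = 6. Colon fixed in 4 % formaldehyde. For IHC: deparaffinised in xylene, antigen retrieval by boiling in citrate buffer pH 6 for 25 min, primary antibody at 4 °C for 12 h, secondary 1:2000, then DAB with hematoxylin counterstain.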

Mus musculus [12] = experiment: as §4, with “reduction in red and white pulp merging in spleen” for “normal appearance of crypt cells”; assay type: functional, organism-based; details: time 10.0 day
[13] = Acute toxicity in male ICR mouse assessed as histopathological changes in kidney at 500 to 1000 mg/kg, po administered daily for 10 days by H and E staining based analysis; assay type: organism-based; details: in vivo, 240 h, dose 500-1000 mg/kg, time 10 day
Summary of the method: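 Male ICR mice (8 weeks, 30 g ± 2 g), acclimatised 1 week, randomised into 1000 mg/kg, 500 mg/kg and untreated control groups (n = 24 total). Dosed by daily gavage, compound dissolved in 0.5 % DMSO then added to normal saline. Body weight and behaviour recorded daily. Euthanised after 10 days; heart, liver, spleen, lung and kidney examined by H&E staining.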

[14] = AUC (0 to t) in male Sprague-Dawley rat at 1 mg/kg, iv measured upto 24 hrs by triple quadrupole mass spectrometric analysis; assay type: ADME, organism-based; details: in vivo
Summary of the method: (§5)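 Male SD rats (8 weeks, 200 g ± 20 g), n = 3 per route. Oral: 10 mg/kg by gavage in 0.05 % DMSO/normal saline, tail-vein blood at 13 times from 10 min to 24 h. IV: 1 mg/kg tail vein in 5 % DMSO/30 % PEG400/65 % saline, 14 samples from 5 min to 24 h. Heparinised plasma precipitated with acetonitrile containing internal standard. Non-compartmental analysis on mean concentrations.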

[15] = AUC (0 to infinity) in male Sprague-Dawley rat at 1 mg/kg, iv measured upto 24 hrs by triple quadrupole mass spectrometric analysis; assay type: ADME, organism-based; details: in vivo; summary of the method: as §5
[16] = Half life in male Sprague-Dawley rat at 1 mg/kg, iv measured upto 24 hrs by triple quadrupole mass spectrometric analysis; assay type: ADME, organism-based; details: in vivo; summary of the method: as §5

Sequence of Mitogen-activated protein kinase 9 (Homo sapiens) (P45984 whole entry, looked up): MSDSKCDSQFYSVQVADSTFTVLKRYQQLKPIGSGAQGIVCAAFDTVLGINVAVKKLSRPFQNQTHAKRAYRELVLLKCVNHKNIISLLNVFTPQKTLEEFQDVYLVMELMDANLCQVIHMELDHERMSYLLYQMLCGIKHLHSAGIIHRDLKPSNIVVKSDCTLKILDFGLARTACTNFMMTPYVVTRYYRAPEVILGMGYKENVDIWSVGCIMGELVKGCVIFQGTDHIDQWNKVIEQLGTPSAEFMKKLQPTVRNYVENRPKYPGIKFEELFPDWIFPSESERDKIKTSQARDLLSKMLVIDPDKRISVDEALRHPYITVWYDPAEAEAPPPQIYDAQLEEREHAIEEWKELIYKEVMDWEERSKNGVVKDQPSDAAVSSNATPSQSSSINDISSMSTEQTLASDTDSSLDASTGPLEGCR

With `CC(=O)N1CCN(CCOc2cc(=O)oc3ccccc23)CC1` the IC50 (THP-1) was 6.51 µM, the Activity (THP-1; time 24.5 hrs) was “Dose-Dependent Effect” and the Activity (J774.A1) was “Dose-Dependent Effect”. For the same compound, the inhibition [1] was 5.93%, the Activity (Mus musculus [2]) was “Active” and the Activity (Mus musculus [3]) was “Active”. The Activity (Mus musculus [4]) was “Active”, the Activity (Mus musculus [5]) was “Active” and the Activity (Mus musculus [6]) was “Active”. The Activity (Mus musculus [7]) was “Active”, the Activity (Mus musculus [8]) was “Active” and the Activity (Mus musculus [9]) was “Active”. For the same compound, the Activity (Mus musculus [10]) was “Active”, the Activity (Mus musculus [11]) was “Active” and the Activity (Mus musculus [12]) was “Active”. For the same compound, the Activity [13] was “Non-Toxic”, the AUC(0-t) at 24 h [14] was 929 ng·h/mL and the AUC(0-inf) [15] was 1020 ng·h/mL. For the same compound, the half-life [16] was 18.6 min.
